Measured values: ChEMBL document CHEMBL1147762, “A new chemical tool for exploring the physiological function of the PDE2 isozyme” (Bioorg Med Chem Lett, 2006)
pIC50: −log10 of the molar value.

Tests used:
[1] = molecular target: Glycogen synthase kinase-3 beta (Homo sapiens) (UniProt P49841); test: Inhibition of GSK3-beta at 10 uM
[2] = molecular target: Sodium-dependent serotonin transporter (Homo sapiens) (UniProt P31645); test: Activity against serotonin uptake at 10 uM
[3] = Apical cell permeability in parental MDCK cells
[4] = Cmax in rat; type: ADME, organism-based; settings: Sprague-Dawley, in vivo
Outline: (§1)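 Sprague–Dawley rats were dosed intravenously at 1 mg/kg in EtOH:PEG 400:H2O (1:4:5) and orally at 30 mg/kg in 0.5% methylcellulose.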

[5] = molecular target: Adrenergic receptor alpha-1 (Homo sapiens) (UniProt P35348+P25100+P35368); test: Percentage binding to adrenergic alpha-1 receptor at 10 uM; type: protein assay
[6] = Clearance in rat; type: ADME, organism-based; settings: Sprague-Dawley, in vivo; outline: as §1
[7] = molecular target: D(4) dopamine receptor (Homo sapiens) (UniProt P21917); test: Percentage binding to dopamine D4 at 10 uM
[8] = Oral bioavailability in rat; type: ADME, organism-based; settings: Sprague-Dawley, in vivo
Outline: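 Sprague–Dawley rats were dosed intravenously at 1 mg/kg in EtOH:PEG 400:H2O (1:4:5) and orally at 30 mg/kg in 0.5% methylcellulose. Plasma was sampled at 0.083, 0.25, 0.5, 1, 2, 4, 6 and 8 h after dosing and analysed.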

[9] = molecular target: Melanocortin receptor 4 (Homo sapiens) (UniProt P32245); test: Percentage binding to MCR4 at 10 uM
Melanocortin receptor 4 (Homo sapiens), sequence (P32245 whole entry): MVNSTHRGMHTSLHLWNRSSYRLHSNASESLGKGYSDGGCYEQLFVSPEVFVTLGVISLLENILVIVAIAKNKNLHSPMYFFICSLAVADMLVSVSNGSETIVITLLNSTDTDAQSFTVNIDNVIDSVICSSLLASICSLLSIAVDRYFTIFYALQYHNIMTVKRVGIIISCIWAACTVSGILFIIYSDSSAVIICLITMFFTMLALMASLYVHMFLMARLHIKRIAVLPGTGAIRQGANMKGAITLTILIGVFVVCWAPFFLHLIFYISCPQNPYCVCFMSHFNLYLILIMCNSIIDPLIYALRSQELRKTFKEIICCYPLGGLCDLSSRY

[10] = molecular target: B1 bradykinin receptor (Homo sapiens) (UniProt P46663); test: Percentage binding to bradykinin B1 at 10 uM
B1 bradykinin receptor (Homo sapiens), sequence (P46663 whole entry): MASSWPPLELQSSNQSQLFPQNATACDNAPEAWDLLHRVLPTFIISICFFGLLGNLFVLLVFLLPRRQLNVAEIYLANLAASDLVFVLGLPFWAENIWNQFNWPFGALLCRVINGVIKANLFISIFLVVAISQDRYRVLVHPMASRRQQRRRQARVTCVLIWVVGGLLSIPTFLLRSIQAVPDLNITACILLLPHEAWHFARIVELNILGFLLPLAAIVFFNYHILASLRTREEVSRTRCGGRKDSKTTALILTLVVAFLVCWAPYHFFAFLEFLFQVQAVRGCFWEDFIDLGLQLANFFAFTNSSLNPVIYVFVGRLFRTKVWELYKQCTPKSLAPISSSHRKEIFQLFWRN

[11] = molecular target: Serine/threonine-protein kinase Sgk1 (Homo sapiens) (UniProt O00141); test: Inhibition of SGK at 10 uM
[12] = Percentage binding to neuronal NACHR at 10 uM
Outline: (§2)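 Single-concentration screen within a panel of 54 receptors and ion channels, measuring binding or interaction at each target.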

[13] = molecular target: Mitogen-activated protein kinase 12 (Homo sapiens) (UniProt P53778); test: Inhibition of SAPK3 at 10 uM
Mitogen-activated protein kinase 12 (Homo sapiens), sequence (P53778 whole entry): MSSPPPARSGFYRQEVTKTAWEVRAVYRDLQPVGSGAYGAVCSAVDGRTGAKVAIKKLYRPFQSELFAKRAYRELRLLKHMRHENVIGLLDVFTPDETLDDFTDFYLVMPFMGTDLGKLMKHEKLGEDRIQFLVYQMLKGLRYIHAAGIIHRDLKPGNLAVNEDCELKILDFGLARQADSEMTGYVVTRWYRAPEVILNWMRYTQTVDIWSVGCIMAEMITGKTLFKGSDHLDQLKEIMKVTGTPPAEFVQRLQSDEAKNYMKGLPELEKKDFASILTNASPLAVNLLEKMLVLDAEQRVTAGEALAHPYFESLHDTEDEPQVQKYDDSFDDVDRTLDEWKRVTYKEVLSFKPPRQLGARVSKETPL

P-glycoprotein (human) = test: Basolateral cell permeability in MDCK with MDR transfectant overexpressing human p-glycoprotein; type: ADME, cell-based; settings: MDCK-MDR1
[14] = molecular target: B2 bradykinin receptor (Homo sapiens) (UniProt P30411); test: Percentage binding to bradykinin B2 at 10 uM
B2 bradykinin receptor (Homo sapiens), sequence (P30411 whole entry): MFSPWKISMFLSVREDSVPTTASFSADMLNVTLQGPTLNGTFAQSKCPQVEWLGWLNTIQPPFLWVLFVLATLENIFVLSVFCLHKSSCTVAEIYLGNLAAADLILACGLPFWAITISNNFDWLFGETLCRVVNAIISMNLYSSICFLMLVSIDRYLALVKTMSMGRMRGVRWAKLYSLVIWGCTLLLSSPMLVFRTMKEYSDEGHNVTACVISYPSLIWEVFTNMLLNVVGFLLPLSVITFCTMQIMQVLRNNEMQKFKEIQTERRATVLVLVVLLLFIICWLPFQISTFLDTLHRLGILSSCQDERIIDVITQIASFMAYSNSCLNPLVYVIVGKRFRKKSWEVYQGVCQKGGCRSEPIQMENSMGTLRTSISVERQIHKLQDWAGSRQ

[15] = molecular target: D(1A) dopamine receptor (Homo sapiens) (UniProt P21728); test: Percentage binding to dopamine D1 at 10 uM
D(1A) dopamine receptor (Homo sapiens), sequence (P21728 whole entry): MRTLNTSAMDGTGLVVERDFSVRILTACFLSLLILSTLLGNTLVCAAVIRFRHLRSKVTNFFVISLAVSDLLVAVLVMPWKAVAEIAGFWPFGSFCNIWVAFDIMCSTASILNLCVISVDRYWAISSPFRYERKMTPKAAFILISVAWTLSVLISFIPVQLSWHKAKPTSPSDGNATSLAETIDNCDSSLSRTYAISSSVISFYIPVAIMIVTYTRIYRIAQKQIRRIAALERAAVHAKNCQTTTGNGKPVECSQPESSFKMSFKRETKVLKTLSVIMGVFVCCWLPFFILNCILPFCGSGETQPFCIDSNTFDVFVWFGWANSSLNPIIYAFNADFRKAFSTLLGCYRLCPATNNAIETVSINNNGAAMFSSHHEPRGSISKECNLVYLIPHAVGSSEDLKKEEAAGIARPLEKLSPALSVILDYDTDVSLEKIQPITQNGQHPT

[16] = molecular target: Protein kinase C alpha type (Homo sapiens) (UniProt P17252); test: Inhibition of PKCalpha at 10 uM
[17] = molecular target: Voltage-dependent L-type calcium channel subunit alpha-1D (Homo sapiens) (UniProt Q01668); test: Percentage binding to dihydropyridine sensitive Ca2+ channel D at 10 uM; outline: as §2
[18] = molecular target: 5-hydroxytryptamine receptor 7 (Homo sapiens) (UniProt P34969); test: Percentage binding to serotonin 5HT7 at 10 uM
5-hydroxytryptamine receptor 7 (Homo sapiens), sequence (P34969 whole entry): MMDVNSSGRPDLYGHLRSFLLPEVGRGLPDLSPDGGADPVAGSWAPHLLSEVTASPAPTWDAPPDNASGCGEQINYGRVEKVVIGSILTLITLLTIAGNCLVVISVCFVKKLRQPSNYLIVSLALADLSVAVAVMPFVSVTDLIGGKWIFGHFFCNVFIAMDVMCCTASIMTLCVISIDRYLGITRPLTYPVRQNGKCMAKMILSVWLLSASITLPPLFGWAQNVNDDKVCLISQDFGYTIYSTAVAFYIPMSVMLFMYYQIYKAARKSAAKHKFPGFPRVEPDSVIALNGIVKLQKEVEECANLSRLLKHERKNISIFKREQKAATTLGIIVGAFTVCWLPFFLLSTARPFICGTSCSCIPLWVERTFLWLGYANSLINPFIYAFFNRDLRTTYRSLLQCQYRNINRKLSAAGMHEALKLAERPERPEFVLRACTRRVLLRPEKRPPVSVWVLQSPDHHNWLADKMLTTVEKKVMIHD

[19] = molecular target: D(2) dopamine receptor (Homo sapiens) (UniProt P14416); test: Percentage binding to dopamine D2 at 10 uM
[20] = molecular target: Sodium-dependent noradrenaline transporter (Homo sapiens) (UniProt P23975); test: Activity against norepinephrine uptake at 10 uM
Sodium-dependent noradrenaline transporter (Homo sapiens), sequence (P23975 whole entry): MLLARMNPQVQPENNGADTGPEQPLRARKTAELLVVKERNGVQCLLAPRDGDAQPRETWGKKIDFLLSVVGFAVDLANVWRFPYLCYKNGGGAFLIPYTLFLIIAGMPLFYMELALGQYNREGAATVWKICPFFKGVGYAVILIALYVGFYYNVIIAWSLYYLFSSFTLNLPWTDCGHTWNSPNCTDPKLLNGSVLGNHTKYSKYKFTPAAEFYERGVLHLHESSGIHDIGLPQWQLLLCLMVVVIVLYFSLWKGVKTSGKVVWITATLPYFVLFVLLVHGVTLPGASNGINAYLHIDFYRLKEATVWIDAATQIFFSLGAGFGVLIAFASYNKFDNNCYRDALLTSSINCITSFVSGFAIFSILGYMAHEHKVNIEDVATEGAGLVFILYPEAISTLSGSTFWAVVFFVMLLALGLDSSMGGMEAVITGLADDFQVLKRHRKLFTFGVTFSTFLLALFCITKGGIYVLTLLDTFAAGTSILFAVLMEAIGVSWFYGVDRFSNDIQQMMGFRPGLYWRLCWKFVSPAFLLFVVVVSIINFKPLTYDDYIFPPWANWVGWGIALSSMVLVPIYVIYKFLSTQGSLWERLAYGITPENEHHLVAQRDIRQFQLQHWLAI

[21] = molecular target: Thyroid hormone receptor (Homo sapiens) (UniProt P10827+P10828); test: Percentage binding to thyroid hormone receptor at 10 uM; type: protein-complex assay
[22] = molecular target: Acetylcholine receptor; alpha1/beta1/delta/gamma (Homo sapiens) (UniProt P02708+P07510+P11230+Q07001); test: Percentage binding to muscle NACHR at 10 uM; type: tissue-based; settings: Muscle tissue
[23] = molecular target: Mitogen-activated protein kinase 13 (Homo sapiens) (UniProt O15264); test: Inhibition of SAPK4 at 10 uM
Mitogen-activated protein kinase 13 (Homo sapiens), sequence (O15264 whole entry): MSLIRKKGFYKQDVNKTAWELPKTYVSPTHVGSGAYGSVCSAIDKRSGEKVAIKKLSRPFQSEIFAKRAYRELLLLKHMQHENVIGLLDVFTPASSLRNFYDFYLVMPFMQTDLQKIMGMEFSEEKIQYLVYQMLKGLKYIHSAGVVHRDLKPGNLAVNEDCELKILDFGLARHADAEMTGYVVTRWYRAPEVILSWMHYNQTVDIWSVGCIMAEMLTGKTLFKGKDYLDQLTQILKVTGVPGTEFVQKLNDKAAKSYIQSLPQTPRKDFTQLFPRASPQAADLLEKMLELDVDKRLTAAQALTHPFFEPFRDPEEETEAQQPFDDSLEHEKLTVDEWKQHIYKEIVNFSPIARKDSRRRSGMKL

[24] = molecular target: 5-hydroxytryptamine receptor 4 (Homo sapiens) (UniProt Q13639); test: Percentage binding to serotonin 5HT4 at 10 uM
5-hydroxytryptamine receptor 4 (Homo sapiens), sequence (Q13639 whole entry): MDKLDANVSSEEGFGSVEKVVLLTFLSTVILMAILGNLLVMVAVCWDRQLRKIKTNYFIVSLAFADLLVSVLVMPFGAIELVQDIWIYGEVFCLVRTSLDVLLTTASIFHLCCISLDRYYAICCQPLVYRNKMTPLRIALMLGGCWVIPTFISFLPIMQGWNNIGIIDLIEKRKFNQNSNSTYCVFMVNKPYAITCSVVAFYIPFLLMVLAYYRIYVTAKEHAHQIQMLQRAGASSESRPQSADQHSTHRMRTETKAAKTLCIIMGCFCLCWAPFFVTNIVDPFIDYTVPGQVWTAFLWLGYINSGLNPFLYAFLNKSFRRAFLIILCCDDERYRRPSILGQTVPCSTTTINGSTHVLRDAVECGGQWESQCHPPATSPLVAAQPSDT

[25] = molecular target: Platelet-activating factor receptor (Homo sapiens) (UniProt P25105); test: Percentage binding to PAF at 10 uM
[26] = molecular target: 5-hydroxytryptamine receptor 1A (Homo sapiens) (UniProt P08908); test: Percentage binding to serotonin 5HT1A at 10 uM
5-hydroxytryptamine receptor 1A (Homo sapiens), sequence (P08908 whole entry): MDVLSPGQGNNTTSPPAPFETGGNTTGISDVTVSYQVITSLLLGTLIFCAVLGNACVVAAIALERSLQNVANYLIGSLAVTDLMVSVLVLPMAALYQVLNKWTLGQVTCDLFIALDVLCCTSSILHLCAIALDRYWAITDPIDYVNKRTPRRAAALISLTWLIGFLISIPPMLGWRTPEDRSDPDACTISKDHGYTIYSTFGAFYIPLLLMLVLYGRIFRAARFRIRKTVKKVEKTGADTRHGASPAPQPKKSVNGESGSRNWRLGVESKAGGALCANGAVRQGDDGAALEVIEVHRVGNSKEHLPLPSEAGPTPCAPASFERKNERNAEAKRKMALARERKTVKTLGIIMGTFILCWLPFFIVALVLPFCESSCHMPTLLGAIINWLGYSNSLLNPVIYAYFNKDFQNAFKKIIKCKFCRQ

[27] = molecular target: Serotonin 3 (5-HT3) receptor (Homo sapiens) (UniProt P46098+A5X5Y0+O95264+Q70Z44+Q8WXA8); test: Percentage binding to serotonin 5HT3 at 10 uM; type: protein-complex assay
[28] = molecular target: Adenosine receptor A1 (Homo sapiens) (UniProt P30542); test: Percentage binding to adenosine A1 receptor at 10 uM
Adenosine receptor A1 (Homo sapiens), sequence (P30542 whole entry): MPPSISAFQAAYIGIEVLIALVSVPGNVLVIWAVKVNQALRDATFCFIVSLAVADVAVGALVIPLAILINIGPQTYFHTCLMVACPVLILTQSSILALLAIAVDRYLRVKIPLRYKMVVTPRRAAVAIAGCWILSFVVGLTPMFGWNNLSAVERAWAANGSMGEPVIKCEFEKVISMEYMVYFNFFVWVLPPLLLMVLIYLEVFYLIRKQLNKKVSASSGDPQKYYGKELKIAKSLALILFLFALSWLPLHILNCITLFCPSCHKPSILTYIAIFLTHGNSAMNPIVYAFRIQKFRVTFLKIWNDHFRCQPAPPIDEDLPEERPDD

[29] = molecular target: Cyclin-dependent kinase 2 (Homo sapiens) (UniProt P24941); test: Inhibition of CDK2 at 10 uM
[30] = molecular target: cAMP and cAMP-inhibited cGMP 3',5'-cyclic phosphodiesterase 10A (Homo sapiens, UniProt Q9Y233); test: Inhibitory activity against PDE10 by scintillation proximity assay
Outline: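 Phosphodiesterase inhibition run as a scintillation proximity assay, with enzyme at a concentration in the linear range. Final substrate was 1 µM, below one-third of the enzyme K_M, so that IC50 approximates Ki. Values are means of n experiments with standard deviation.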

[31] = molecular target: Kappa-type opioid receptor (Homo sapiens) (UniProt P41145); test: Percentage binding to opioid kappa at 10 uM
[32] = molecular target: Voltage-dependent N-type calcium channel subunit alpha-1B (Homo sapiens) (UniProt Q00975); test: Percentage binding to Ca2+ channel N at 10 uM
[33] = molecular target: 5-hydroxytryptamine receptor 2A (Homo sapiens) (UniProt P28223); test: Percentage binding to serotonin 5HT2A at 10 uM
[34] = molecular target: Mitogen-activated protein kinase 8 (Homo sapiens) (UniProt P45983); test: Inhibition of JNK1a1 at 10 uM
[35] = molecular target: Ribosomal protein S6 kinase (P70S6K) (Homo sapiens) (UniProt Q9UBS0+P23443); test: Inhibition of p70S6K at 10 uM; type: protein-complex assay
[36] = molecular target: Glutamate receptor ionotropic AMPA (Homo sapiens) (UniProt P48058+P42263+P42262+P42261); test: Percentage binding to AMPA at 10 uM; type: protein-complex assay
[37] = Apical Caco-2 cell membrane permeability; type: ADME, cell-based; settings: human
[38] = molecular target: 5-hydroxytryptamine receptor 2C (Homo sapiens) (UniProt P28335); test: Percentage binding to serotonin 5HT2C at 10 uM
5-hydroxytryptamine receptor 2C (Homo sapiens), sequence (P28335 whole entry): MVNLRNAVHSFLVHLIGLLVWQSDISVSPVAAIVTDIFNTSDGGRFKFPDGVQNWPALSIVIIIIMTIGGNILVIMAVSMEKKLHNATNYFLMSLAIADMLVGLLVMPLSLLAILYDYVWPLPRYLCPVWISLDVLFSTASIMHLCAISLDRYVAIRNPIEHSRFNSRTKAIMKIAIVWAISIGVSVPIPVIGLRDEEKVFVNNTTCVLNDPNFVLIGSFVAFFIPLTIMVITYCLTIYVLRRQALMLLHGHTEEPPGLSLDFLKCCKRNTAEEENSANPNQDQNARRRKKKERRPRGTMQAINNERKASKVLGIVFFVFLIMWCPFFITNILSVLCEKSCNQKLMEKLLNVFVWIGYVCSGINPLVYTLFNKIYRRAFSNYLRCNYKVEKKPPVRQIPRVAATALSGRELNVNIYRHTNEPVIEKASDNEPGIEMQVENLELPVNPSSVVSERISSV

[39] = molecular target: Dual specificity tyrosine-phosphorylation-regulated kinase 1A (Homo sapiens) (UniProt Q13627); test: Inhibition of DYRK1A at 10 uM
[40] = molecular target: Rho-associated protein kinase 2 (Homo sapiens) (UniProt O75116); test: Inhibition of ROCK2 at 10 uM
[41] = molecular target: cAMP-dependent protein kinase (PKA) (Homo sapiens) (UniProt P22694+P17612+P22612); test: Inhibition of PKA at 10 uM; type: protein assay
[42] = molecular target: 3-phosphoinositide-dependent protein kinase 1 (Homo sapiens) (UniProt O15530); test: Inhibition of PDK1 at 10 uM

inhibition [1]: 16%
Activity [2]: 0%
Papp [3]: 3 ×10⁻⁶ cm/s
Cmax [4]: 8300 ng/mL
Activity [5]: 0%
clearance [6]: 8.8 mL/min/kg
Activity [7]: 0%
bioavailability [8]: 41%
Activity [9]: 12%
Activity [10]: 0%
inhibition [11]: 0%
Activity [12]: 7%
inhibition [13]: 7%
Papp (P-glycoprotein (human)): 4.6 ×10⁻⁶ cm/s
Activity [14]: 5%
Activity [15]: 5%
inhibition [16]: 13%
Activity [17]: 0%
Activity [18]: 0%
Activity [19]: 12%
Activity [20]: 12%
Activity [21]: 0%
Activity [22]: 0%
inhibition [23]: 13%
Activity [24]: 0%
Activity [25]: 21%
Activity [26]: 23%
Activity [27]: 0%
Activity [28]: 16%
inhibition [29]: 2%
pIC50 [30]: < 4.80
Activity [31]: 0%
Activity [32]: 0%
Activity [33]: 15%
inhibition [34]: 0%
inhibition [35]: 23%
Activity [36]: 20%
Papp [37]: 5 ×10⁻⁶ cm/s
Activity [38]: 0%
inhibition [39]: 53%
inhibition [40]: 20%
inhibition [41]: 16%
inhibition [42]: 0%
SMILES: CN1C(=O)C(C(=O)Nc2nncs2)c2cc3occc3cc21 (stereo not drawn)
